Among all 2,900 compounds or so, about 1,900 (66%) were called active.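 How the source made its calls: active means mean inhibition across replicates above the hit cutoff set in the primary screen (cut at about 8.5% in these data); inactive means the rest.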 The set was probably picked from earlier hits. The list is a sample of the results.

The term inhibition denotes the drop in the measured response relative to a control, in per cent.

Sequence of Disintegrin and metalloproteinase domain-containing protein 17 (Homo sapiens) (P78536 215-824 limits assumed): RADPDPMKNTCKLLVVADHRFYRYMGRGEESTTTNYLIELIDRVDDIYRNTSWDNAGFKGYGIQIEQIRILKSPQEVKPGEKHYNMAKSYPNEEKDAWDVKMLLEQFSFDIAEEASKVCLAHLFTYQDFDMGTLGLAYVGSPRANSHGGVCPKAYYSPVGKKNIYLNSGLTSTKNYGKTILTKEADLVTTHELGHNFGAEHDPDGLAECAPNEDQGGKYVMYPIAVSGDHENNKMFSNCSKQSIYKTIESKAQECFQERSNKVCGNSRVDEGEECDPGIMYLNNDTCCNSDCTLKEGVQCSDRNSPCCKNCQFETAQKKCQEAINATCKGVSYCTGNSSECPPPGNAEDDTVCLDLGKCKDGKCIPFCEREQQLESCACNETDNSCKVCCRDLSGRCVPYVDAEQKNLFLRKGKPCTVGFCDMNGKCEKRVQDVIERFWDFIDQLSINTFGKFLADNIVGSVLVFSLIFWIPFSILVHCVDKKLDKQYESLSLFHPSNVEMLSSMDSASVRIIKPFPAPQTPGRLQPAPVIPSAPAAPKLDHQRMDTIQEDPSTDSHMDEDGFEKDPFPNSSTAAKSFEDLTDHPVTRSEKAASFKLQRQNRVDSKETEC

The experiment deals with Disintegrin and metalloproteinase domain-containing protein 17 (Homo sapiens) (UniProt P78536). Put plainly: inhibition of human ADAM17 protease activity – biochemical, QFRET peptide cleavage, confirmation (AID 743257).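 Further: 0% = DMSO wells and 100% = marimastat wells.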 As to conditions: recombinant ADAM17, EDANS/DABCYL QFRET peptide cleavage; at 6.95 µM; active compounds read high. The method in brief:
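Assay system – human ADAM17 enzyme, FRET peptide cleavage · Read-out – percent inhibition · Schedule – 30 min preincubation, 3 h reaction · Buffer or medium – 50 mM HEPES buffer, pH 7.5, with 0.01% Brij · Controls – DMSO wells and 1 µM marimastat wells as references · Measured by – fluorescence at ex 359 nm, em 460 nm · Dosing – 6.95 µM compound, single dose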
Regarding `Cc1ccc(OCc2nnc(SC/C=C/c3ccccc3)n2Cc2ccco2)cc1`, the inhibition was 12.5% (active). Turning to `O=C1NC(=O)C(c2ccc(Cl)cc2)N1` (centres undefined), the inhibition is 13.7% (active). Take `CCOc1ccc(N2C(=O)CC(N(CCc3ccc(OC)c(OC)c3)C(=S)Nc3ccccc3)C2=O)cc1` (centres undefined): the inhibition was 2.05% (inactive).

`CCOc1ccc(OCC)c(-c2c(=O)n(OCc3ccc(Cl)cc3)c3ccccc3[n+]2[O-])c1`: the inhibition was 2.59% (inactive). Take `CCOc1ccc(Nc2nc(Cc3nnc(SCC(=O)c4ccc(C)cc4)o3)cs2)cc1`: the inhibition is 8.23% (inactive). As to `O=C(COc1ccc(Cl)cc1)N1CCN(c2cccc(C(F)(F)F)c2)CC1`, the inhibition was 9.24% (active). With `Cc1cc(C)cc(NC(=S)NCCc2c[nH]c3ccccc23)c1`, the inhibition was 8.25% (inactive). Regarding `O=C(CC1SC(=Nc2ccccc2)N(Cc2ccccn2)C1=O)Nc1cccc(Cl)c1` (centres undefined), the inhibition is 18.4% (active).

On to `CCn1c(Cc2cccs2)nnc1SCC(=O)c1ccc(C)cc1`, for which the inhibition is 2.25% (inactive). Take `N/C(Cc1ccc([N+](=O)[O-])cc1)=N\OC(=O)COc1ccc2ccccc2c1`: the inhibition was 6.36% (inactive). Next, `COc1cccc(/C=N/NC(=O)c2cccc([N+](=O)[O-])c2)c1OS(=O)(=O)c1ccc(C)cc1`: 13.8% (active); `Cc1nnc(SCC(=O)Nn2cnnc2)s1`: 1% (inactive); `CC(C)(C)OC(=O)N1CCC(NC(=O)c2[nH]cnc2C(=O)N[C@@H](Cc2ccccc2)C(=O)OCc2ccccc2)CC1`: 22.4% (active).

In the case of `COc1ccc(C(=O)C2CCCN(S(=O)(=O)c3cccc(C)c3)C2)c(C)c1` (centres undefined), the inhibition is 6.46% (inactive).

`CN(C)S(=O)(=O)c1cccc(NC(=O)COC(=O)C2(c3ccccc3F)CCCC2)c1`: the inhibition is 14.1% (active). With `O=C(Nc1ccc(C(=O)NCc2ccccc2Cl)cc1)C1=CSCCO1`, the inhibition was 4.43% (inactive). Next, `COc1ccc([C@@H]2[C@@H]3C(=O)N(C(C)(C)C)C(=O)[C@@H]3[C@]3(Cc4ccccc4)C(=O)N(c4cccc(Br)c4)C(=O)N23)cc1`: 14.3% (active); `Cc1ccc(C(=O)Nc2ccc(C)c(S(=O)(=O)N(C)C)c2)s1`: 10.8% (active). With `CCCN(CC(=O)NC(=O)NC1CCCCC1)CC(=O)Nc1cc(Cl)ccc1Cl`, the inhibition was 17.5% (active). Under `O=C(Cc1ncc(C(F)(F)F)cc1Cl)Nc1cccc(Br)c1` stands 5.32% (inactive); under `Cn1nc(C(F)(F)F)c(C(=O)Nc2cccc(C(F)(F)F)c2)c1SCc1ccc(Cl)cc1`, 19.4% (active). As for `Cc1sc2nc(SCC(=O)c3ccc(O)c(O)c3)n(Cc3ccco3)c(=O)c2c1C`, the inhibition is 12.6% (active). `O=C1/C(=C\c2ccsc2)NC(=S)N1c1ccccc1`: the inhibition is 8.92% (active). Take `CC[C@@]12C(=O)N(c3ccccc3)C(=O)N1[C@H](c1ccc(Br)cc1)[C@@H]1C(=O)N(C(C)(C)C)C(=O)[C@@H]12`: the inhibition was 2.65% (inactive). Take `COc1ccc(CN(C)C(=O)CC(c2ccccc2)c2ccccc2)cc1`: the inhibition was 5.73% (inactive).

As to `FC(F)(F)Oc1ccccc1C(c1nnnn1C1CCCCC1)N1CCN(C/C=C/c2ccccc2)CC1` (centres undefined), the inhibition was 10.2% (active). Next, `COC(C(=O)Nc1ccc(S(=O)(=O)Nc2ccc(C)c(C)c2)cc1)c1ccccc1` (centres undefined): 13.7% (active); `CC(C)(C)c1ccc(S(=O)(=O)NCC2CCN(C(=O)C(=O)c3cc4ccccc4o3)CC2)cc1`: 15.1% (active); `C[C@@H]1CN([C@H](C)CO)C(=O)c2cc(-c3ccc(F)cc3)cnc2O[C@H]1CN(C)C(=O)c1ccc(F)cc1`: 8.52% (inactive). Under `O=C(CSc1nc(-c2ccccc2)cs1)Nc1cccc([N+](=O)[O-])c1` stands 14.6% (active); under `Cc1ccc(Cn2nnc3c(=O)[nH]c(C4CCN(S(=O)(=O)/C=C/c5ccccc5)CC4)nc32)cc1`, 20.1% (active); under `CC1(Cc2cccc(C#N)c2)C(=O)Nc2ccc(-c3cccc(C(F)(F)F)c3)cc21` (centres undefined), 16.4% (active). With `COc1ccc(Cn2cc(CN3CCS(=O)(=O)N(Cc4ccc(-c5cccc(Cl)c5)cc4)C(C)C3=O)nn2)cc1` (centres undefined), the inhibition was 11.2% (active).

For the compound `C=CCC[C@@H](Cc1ccc(F)cc1)C(=O)O[C@H](CNC(=O)[C@H](CC=C)CC(=O)N(CCO)Cc1ccccc1)c1ccccc1`, the inhibition was 21.7% (active). For the compound `O=C(CN1CCN(c2nc(-c3ccccc3)cs2)CC1)NCc1ccc2c(c1)OCO2`, the inhibition is 12.5% (active).

On to `NNC(=O)C1CCCn2c1nc1sc3c(c1c2=O)CCCC3` (centres undefined), for which the inhibition is 1.06% (inactive).

For `O=C(NCc1ccccc1)C1=C[C@@H](c2ccc(C(F)(F)F)cc2)C[C@@H](OCc2ccc(CO)cc2)O1`, the inhibition is 21.4% (active). Under `Clc1ccc(C(Cn2ccnc2)OCc2ccsc2Cl)c(Cl)c1` (centres undefined) stands 9.7% (active); under `CN(C)c1ccc(NC(=O)NC2CCCCN(Cc3ccc(Cl)cc3)C2=O)cc1` (centres undefined), 3.4% (inactive). Consider `CC(C)N(C(=O)[C@H]1C[C@H](CC(=O)NC(C)(C)C)C(=O)N2CCc3c([nH]c4ccc(Cl)cc34)[C@]12C)C(C)C`, for which the inhibition was 8.88% (active). `Cc1ccc(-n2c(COc3ccccc3)nnc2SCC(=O)Nc2ccc3c(c2)OCCO3)cc1`: the inhibition was 15.9% (active). Consider `COc1ccc(CC(N)c2csc(NC(=O)NC(c3ccccc3)c3ccccc3)n2)cc1` (centres undefined), for which the inhibition was 3.55% (inactive). As to `O=C(Cc1ccc(Cl)c(Cl)c1)Nc1ccc(SC(F)F)cc1`, the inhibition was 25.1% (active).

Take `S=C(NCc1ccc(Cl)cc1)NC12CC3CC(CC(C3)C1)C2`: the inhibition is 11.1% (active).

In the case of `Cc1ccc(/C=N/NC(=O)CSc2nc3ccccc3o2)cc1`, the inhibition was 6% (inactive). For the compound `Cc1ccc(C)c(NC(=S)NNC(=S)Nc2ccc(C(C)C)cc2)c1`, the inhibition was 17.9% (active). Under `COC(=O)N(C)C[C@@H]1OCc2cnnn2CCCC(=O)N([C@@H](C)CO)C[C@@H]1C` stands 0.27% (inactive). For `O=C(OCc1ccc(-c2ccccc2)cc1)c1cccc(O)c1`, the inhibition is 15.7% (active). Consider `COc1cccc(CNc2nc(C(F)(F)F)nc3ccccc23)c1`, for which the inhibition is 7.14% (inactive). Next, `CC(=O)Nc1ccc(S(=O)(=O)N2CCN(CCCOc3cc(C)ccc3C)CC2)cc1`: 9.43% (active); `Cc1cc(NC(=O)CN2C(=O)NC(CC(C)C)C2=O)no1` (centres undefined): 15.1% (active); `CCOc1ccccc1CNS(=O)(=O)c1cc(-c2cc(C)no2)ccc1C`: 3.8% (inactive). Consider `Cc1ccc(-c2n[nH]c(=S)n2/N=C/c2cc3c(cc2[N+](=O)[O-])OCO3)cc1`, for which the inhibition is 4.12% (inactive). In the case of `COc1ccc(C(=O)Nc2ccc(C3(C#N)CCCC3)cc2)cc1OC`, the inhibition is -0.86% (inactive). As to `O=C(CSc1nc(Nc2ccccc2)nc(N2CCOCC2)n1)Nc1cc(Cl)ccc1O`, the inhibition was 18.7% (active). On to `Cc1ccc(-c2nnc(SCC(=O)Nc3ccc(Oc4ccccc4)cc3)n2Cc2ccco2)cc1`, for which the inhibition was 18.5% (active). As to `COc1ccc(C(N)c2csc(NC(=O)Nc3cccc(C(F)(F)F)c3)n2)cc1` (centres undefined), the inhibition is 6.58% (inactive). `C=CC[C@H](CC(=O)N(CCO)Cc1ccccc1)C(=O)N[C@@H](COC(=O)[C@@H](CC=C)Cc1ccc(F)cc1)Cc1ccccc1`: the inhibition was 14.8% (active). Under `CS(=O)(=O)Nc1cccc(C2=NN(S(=O)(=O)c3ccccc3)C(c3cccs3)C2)c1` (centres undefined) stands 6.85% (inactive); under `O=C(Nn1c(SCc2ccc([N+](=O)[O-])cc2)nc2ccccc2c1=O)c1ccc(F)cc1`, 16.4% (active). Under `Cc1ccc(OCCOCCOc2ccc(Br)cc2/C=N\NC(=O)c2ccncc2)cc1` stands 16.2% (active); under `Cc1ccc(S(=O)(=O)N2CCN(C(=O)COC(=O)c3c(C)cc(C)cc3C)CC2)c(C)c1`, 9.17% (active); under `COC(=O)c1c(C)[nH]c(C(=O)/C=C/c2ccc(Cl)cc2)c1C`, -5.64% (inactive).

Take `CC1(C)C=Cc2c(ccc3c2OC[C@@H](c2ccc(O)cc2O)C3)O1`: the inhibition was 12.3% (active). For `COc1ccc(S(=O)(=O)Nc2ccc(O)c(Sc3nc4ccccc4s3)c2)cc1`, the inhibition was 10.7% (active). As for `CCOc1ccc(-n2c(SCC(=O)Nc3cc(C)c(NC(=O)c4ccccc4)cc3OC)nnc2-c2cccs2)cc1`, the inhibition was 14.6% (active).

Take `COc1ccc(C(=O)NN2C(=O)C3C(c4ccccc4)C=CC(c4ccccc4)C3C2=O)cc1` (centres undefined): the inhibition is 14% (active). `CN(C(=O)c1cccc(NC(=O)Cc2cccc([N+](=O)[O-])c2)c1)C1CCCCC1`: the inhibition was 8.38% (inactive). Consider `Cc1cc(C)cc(NS(=O)(=O)c2ccc(Oc3ncc(C(F)(F)F)cc3Cl)cc2)c1`, for which the inhibition is 20.1% (active). Consider `Cc1ccc(NC(=S)NNC(=O)CSc2nnc(SCc3ccccc3Cl)s2)cc1`, for which the inhibition was 13.7% (active). Under `CCCn1nc(C(=O)NNC(=O)CSCC(=O)Nc2cc(C)on2)c2ccccc2c1=O` stands 0.67% (inactive); under `COc1ccc(-c2cc(C3CCN(c4ncccc4[N+](=O)[O-])CC3)[nH]n2)cc1`, 13.2% (active); under `COc1ccc(C(CNC(=O)c2cc(S(=O)(=O)Nc3cccc(C)c3)ccc2C)N2CCCC2)cc1` (centres undefined), 2.1% (inactive). Consider `C=C(C)COc1ccc(-c2n[nH]c(C)c2-c2ccccc2)c(O)c1`, for which the inhibition was 20.8% (active). Under `CCN1C(=O)C(CC(=O)Nc2cc(C)ccc2C)SC1=Nc1ccc(S(N)(=O)=O)cc1` (centres undefined) stands 7.07% (inactive). For the compound `O=C(CSc1nnc(Nc2ccccc2)s1)Nc1cccnc1Cl`, the inhibition is 4.72% (inactive). Consider `Cn1c(=O)c2c(nc(N/N=C/c3cccs3)n2Cc2ccc(Br)cc2)n(C)c1=O`, for which the inhibition is -12% (inactive). On to `COc1cccc(NC(=O)C2C(c3ccccc3)C2(Cl)Cl)c1` (centres undefined), for which the inhibition is 19.5% (active). Consider `Cn1nc(C(F)(F)F)c2cc(NC(=O)OCC(C)(C)C)sc21`, for which the inhibition was 10.8% (active). With `O=C(C[C@H]1C(=O)N(c2ccc(F)c(F)c2)C[C@@H]1Cc1ccccc1)Nc1ccccc1`, the inhibition was 14.1% (active). As to `CC(C)Oc1cc(F)ccc1-c1cc(C(=O)Nc2cccc(Cl)c2)[nH]n1`, the inhibition was 14.6% (active).

With `O=C(COC(=O)CCCSc1nc2ccccc2[nH]1)Nc1ccc(Oc2ccccc2)cc1`, the inhibition is 21.9% (active). Next, `C=CCOc1ccccc1/C=N/NC(=O)Cc1ccccc1`: 2.48% (inactive). Consider `Cc1onc(C(=O)NN)c1-c1csc(COc2ccccc2)n1`, for which the inhibition is 3.32% (inactive).

The record behind these values is PubChem BioAssay AID743257 (The Scripps Research Institute Molecular Screening Center, 2014).
